Our source for the IC20 and IC50 values is ChEMBL document CHEMBL1135620, “Cyclosporins: structure-activity relationships for the inhibition of the human FPR1 formylpeptide receptor” (J Med Chem, 2002).

In the first experiment the target is T1, fMet-Leu-Phe receptor (Homo sapiens) (UniProt P21462).
T1 sequence (whole entry): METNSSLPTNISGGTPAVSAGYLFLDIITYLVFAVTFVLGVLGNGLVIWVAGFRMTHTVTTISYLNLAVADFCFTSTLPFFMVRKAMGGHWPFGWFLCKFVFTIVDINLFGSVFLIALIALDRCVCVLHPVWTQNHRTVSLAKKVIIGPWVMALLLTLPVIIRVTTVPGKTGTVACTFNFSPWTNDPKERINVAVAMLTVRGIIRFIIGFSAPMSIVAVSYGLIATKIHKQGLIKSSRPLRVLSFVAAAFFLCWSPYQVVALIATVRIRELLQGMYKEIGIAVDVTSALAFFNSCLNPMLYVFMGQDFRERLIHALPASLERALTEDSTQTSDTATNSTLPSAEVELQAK
The experiment can be described thus: Inhibitory activity against Human formylpeptide receptor (FPR) of human leukemia HL-60 cells. The experiment is classed as cell-based.
Details: not given
A digest of the protocol:
(§1)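 HL-60 cells differentiated 48 h with 0.2 mM dibutyryl cAMP, washed, then treated with 5 μM cytochalasin B (5–10 min, 37 °C). Stimulated 10 min with 30 nM f-MLF. N-acetyl-β-D-glucosaminidase release read at 410 nm on p-nitrophenyl substrate after spontaneous-release subtraction. Duplicate wells; IC20/IC50 as mean ± SD of independent experiments.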
The molecule `C/C=C/C[C@@H](C)[C@@H](O)[C@H]1C(=O)N[C@@H](CC)C(=O)N(C)CC(=O)N(C)[C@H](CC(C)C)C(=O)N[C@H](C(C)C)C(=O)N(C)[C@H](CC(C)C)C(=O)N[C@@H](C)C(=O)N[C@H](C)C(=O)N(C)[C@@H](CC(C)C)C(=O)N(C)[C@@H](CC(C)C)C(=O)N(C)[C@H]([C@H](C)CC)C(=O)N1C` returned an IC20 of 0.29 µM.

In a further experiment the target is T2, fMet-Leu-Phe receptor (Homo sapiens, UniProt P21462).
T2 sequence (P21462 whole entry): T1 sequence (whole entry)
The experiment can be described thus: Inhibitory activity against human formylpeptide receptor (FPR) of human leukemia HL-60 cells. Type of experiment: cell-based.
Details: not given
The procedure, abridged: as §1
Turning to `C/C=C/C[C@@H](C)[C@@H](O)[C@H]1C(=O)N[C@@H](CC)C(=O)N(C)CC(=O)N(C)[C@@H](CC(C)C)C(=O)N[C@@H](C(C)C)C(=O)N(C)[C@@H](CC(C)C)C(=O)N[C@@H](C)C(=O)N[C@H](C)C(=O)N(C)[C@@H](CC(C)C)C(=O)N[C@@H](CC(C)C)C(=O)N(C)[C@@H](C(C)C)C(=O)N1C`, the IC50 was determined as 9.2 µM.

Regarding `CC(C)C[C@H]1C(=O)N[C@@H](C(C)C)C(=O)N(C)[C@@H](CC(C)C)C(=O)N[C@@H](C)C(=O)N[C@H](C)C(=O)N(C)[C@@H](CC(C)C)C(=O)N(C)[C@@H](CC(C)C)C(=O)N(C)[C@@H](C(C)C)C(=O)N(C)[C@@H](CC(C)C)C(=O)N[C@@H](C(C)C)C(=O)N(C)CC(=O)N1C`, the IC50 was greater than 10 µM.

On to `C/C=C/C[C@@H](C)[C@@H](O)[C@H]1C(=O)N[C@@H]([C@@H](C)O)C(=O)N(C)CC(=O)N(C)[C@@H](CC(C)C)C(=O)N[C@@H](C(C)C)C(=O)N(C)[C@@H](CC(C)C)C(=O)N[C@@H](C)C(=O)N[C@H](C)C(=O)N(C)[C@@H](CC(C)C)C(=O)N(C)[C@@H](CC(C)C)C(=O)N[C@@H](C(C)C)C(=O)N1C`, for which the IC50 was greater than 10 µM.

`CC/C=C/C[C@@H](C)[C@@H](O)[C@H]1C(=O)N[C@@H](CC)C(=O)N(C)CC(=O)N(C)[C@@H](CC(C)(C)O)C(=O)N[C@@H](C(C)C)C(=O)N(C)[C@@H](CC(C)C)C(=O)N[C@@H](C)C(=O)N[C@H](C)C(=O)N(C)[C@@H](CC(C)C)C(=O)N(C)[C@@H](CC(C)C)C(=O)N(C)[C@@H](C(C)C)C(=O)N1C` had an IC50 greater than 10 µM.

`CC/C=C/C[C@@H](C)[C@@H](O)[C@H]1C(=O)N[C@@H]([C@@H](C)O)C(=O)N(C)CC(=O)N(C)[C@@H](CC(C)C)C(=O)N[C@@H](C(C)C)C(=O)N(C)[C@@H](CC(C)C)C(=O)N[C@@H](C)C(=O)N[C@H](C)C(=O)N(C)[C@@H](CC(C)C)C(=O)N(C)[C@@H](CC(C)C)C(=O)N(C)[C@@H](C(C)C)C(=O)N1C` returned an IC50 greater than 10 µM.

Turning to `C/C=C/C[C@@H](C)[C@@H](O)[C@H]1C(=O)N[C@@H](CCC)C(=O)N(C)CC(=O)N(C)[C@@H](CC(C)C)C(=O)N[C@@H](C(C)C)C(=O)N(C)[C@@H](CC(C)C)C(=O)N[C@@H](C)C(=O)N[C@H](C)C(=O)N(C)[C@@H](CC(C)C)C(=O)N[C@@H](CC(C)C)C(=O)N(C)[C@@H](C(C)C)C(=O)N1C`, the IC50 is greater than 3 µM.

Regarding `CC/C=C/C[C@@H](C)[C@@H](O)[C@H]1C(=O)N[C@@H](CC)C(=O)N(C)CC(=O)N(C)[C@@H](C(C)C)C(=O)N[C@@H](C(C)C)C(=O)N(C)[C@@H](CC(C)C)C(=O)N[C@@H](C)C(=O)N[C@H](C)C(=O)N(C)[C@@H](CC(C)C)C(=O)N(C)[C@@H](CC(C)C)C(=O)N(C)[C@@H](C(C)C)C(=O)N1C`, the IC50 was greater than 5 µM.

On to `C/C=C/C[C@@H](C)[C@@H](O)[C@H]1C(=O)N[C@@H](CC)C(=O)N(C)CC(=O)N(C)[C@@H](CC(C)C)C(=O)N[C@@H](C(C)C)C(=O)N(C)[C@@H](CC(C)C)C(=O)N[C@@H](C)C(=O)N[C@H](C)C(=O)N(C)[C@@H](CC(C)C)C(=O)N(C)[C@@H](CC(C)C)C(=O)N[C@@H](C(C)C)C(=O)N1C`, for which the IC50 was greater than 10 µM.

`CC[C@@H]1NC(=O)[C@H](CC2CCCCC2)N(C)C(=O)[C@H](C(C)C)N(C)C(=O)[C@H](CC(C)C)N(C)C(=O)[C@H](CC(C)C)N(C)C(=O)[C@@H](C)NC(=O)[C@H](C)NC(=O)[C@H](CC(C)C)N(C)C(=O)[C@H](C(C)C)NC(=O)[C@H](CC(C)C)N(C)C(=O)CN(C)C1=O` displayed an IC50 of 6.33 µM.

As for `C/C=C/C[C@@H](C)[C@@H](O)[C@H]1C(=O)N[C@@H]([C@@H](C)O)C(=O)NCC(=O)N(C)[C@@H](CC(C)C)C(=O)N[C@@H](CC(C)C)C(=O)N(C)[C@@H](CC(C)C)C(=O)N[C@@H](C)C(=O)N[C@](O)(C(C)C)C(=O)N(C)[C@@H](CC(C)C)C(=O)N[C@@H](CC(C)C)C(=O)N(C)[C@@H](C(C)C)C(=O)N1C`, the IC50 was 0.3 µM.

In the case of `C/C=C/C[C@@H](C)[C@@H](O)[C@H]1C(=O)N[C@@H]([C@@H](C)O)C(=O)N(C)CC(=O)N(C)[C@@H](CC(C)C)C(=O)N[C@@H]([C@@H](C)CC)C(=O)N(C)[C@@H](CC(C)C)C(=O)N[C@@H](C)C(=O)N[C@](O)(C(C)C)C(=O)N(C)[C@@H](CC(C)C)C(=O)N[C@@H](CC(C)C)C(=O)N(C)[C@@H](C(C)C)C(=O)N1C`, the IC50 amounted to 0.75 µM.

In the case of `C/C=C/C[C@@H](C)[C@@H](O)[C@H]1C(=O)N[C@@H]([C@@H](C)O)C(=O)N(C)CC(=O)N(C)[C@@H](CC(C)C)C(=O)N[C@@H]([C@@H](C)CC)C(=O)N(C)[C@@H](CC(C)C)C(=O)N[C@@H](C)C(=O)N[C@H](C)C(=O)N(C)[C@@H](CC(C)C)C(=O)N(C)[C@@H](CC(C)C)C(=O)N(C)[C@@H](C(C)C)C(=O)N1C`, the IC50 was determined as 2.3 µM.

`CC/C=C/C[C@@H](C)[C@@H](O)[C@H]1C(=O)N[C@@H](CC)C(=O)N(C)CC(=O)N(C)[C@@H]([C@@H](C)CC)C(=O)N[C@@H](C(C)C)C(=O)N(C)[C@@H](CC(C)C)C(=O)N[C@@H](C)C(=O)N[C@H](C)C(=O)N(C)[C@@H](CC(C)C)C(=O)N(C)[C@@H](CC(C)C)C(=O)N(C)[C@@H](C(C)C)C(=O)N1C` displayed an IC50 of 7 µM. Compared with the last molecule, the IC50 is about 3-fold higher.

`C/C=C/C[C@@H](C)[C@@H](O)[C@H]1C(=O)N[C@@H]([C@@H](C)O)C(=O)N(C)CC(=O)N(C)[C@@H](CC(C)C)C(=O)N[C@@H](CC(C)C)C(=O)N(C)[C@@H](CC(C)C)C(=O)N[C@@H](C)C(=O)N[C@](O)(C(C)C)C(=O)N(C)[C@@H](CC(C)C)C(=O)N[C@@H](CC(C)C)C(=O)N(C)[C@@H](C(C)C)C(=O)N1C` had an IC50 of 0.57 µM.

Consider `C/C=C/C[C@@H](C)C[C@H]1C(=O)N[C@@H](CC)C(=O)N(C)CC(=O)N(C)[C@@H](CC(C)C)C(=O)N[C@@H](C(C)C)C(=O)N(C)[C@@H](CC(C)C)C(=O)N[C@@H](C)C(=O)N[C@H](C)C(=O)N(C)[C@@H](CC(C)C)C(=O)N(C)[C@@H](CC(C)C)C(=O)N(C)[C@@H](C(C)C)C(=O)N1C`, for which the IC50 is greater than 10 µM.

On to `C/C=C/C[C@@H](C)[C@@H](O)[C@H]1C(=O)N[C@@H](CCC)C(=O)N(C)CC(=O)N(C)[C@@H](CC(C)C)C(=O)N[C@@H](CCC)C(=O)N(C)[C@@H](CC(C)C)C(=O)N[C@@H](C)C(=O)N[C@H](C)C(=O)N(C)[C@@H](CC(C)C)C(=O)N(C)[C@@H](CC(C)C)C(=O)N(C)[C@@H](C(C)C)C(=O)N1C`, for which the IC50 is 3.4 µM.

In the case of `CC(C)C[C@@H]1NC(=O)[C@H](CC(C)C)N(C)C(=O)[C@@](O)(C(C)C)NC(=O)[C@H](C)NC(=O)[C@H](CC(C)C)N(C)C(=O)[C@H](CC(C)C)NC(=O)[C@H](CC(C)C)N(C)C(=O)CN(C)C(=O)[C@H]([C@@H](C)O)NC(=O)[C@H]([C@H](O)[C@H](C)C/C=C/CO)N(C)C(=O)[C@H](C(C)C)N(C)C1=O`, the IC50 is 1.48 µM.

Consider `C/C=C/C[C@@H](C)[C@@H](O)[C@H]1C(=O)N[C@@H]([C@@H](C)O)C(=O)N(C)CC(=O)N(C)[C@@H](CC(C)C)C(=O)N[C@@H](CC(C)C)C(=O)N(C)[C@@H](CC(C)C)C(=O)N[C@@H](C)C(=O)N[C@H](C)C(=O)N(C)[C@@H](CC(C)C)C(=O)N[C@@H](C)C(=O)N(C)[C@@H](C(C)C)C(=O)N1C`, for which the IC50 is 3.25 µM.

On to `C/C=C/C[C@@H](C)[C@@H](O)[C@H]1C(=O)N[C@@H](CC)C(=O)N(C)CC(=O)N(C)[C@@H](CC(C)C)C(=O)N[C@@H](C(C)C)C(=O)N[C@@H](CC(C)C)C(=O)N[C@@H](C)C(=O)N[C@H](C)C(=O)N(C)[C@@H](CC(C)C)C(=O)N[C@@H](CC(C)C)C(=O)N(C)[C@@H](C(C)C)C(=O)N1C`, for which half-maximal inhibition (IC50) was put at 1.8 µM.

The molecule `C/C=C/C[C@@H](C)[C@@H](O)[C@H]1C(=O)N[C@@H](CCC)C(=O)N(C)CC(=O)N(C)[C@@H](CC(C)C)C(=O)N[C@@H](CC(C)C)C(=O)N(C)[C@@H](CC(C)C)C(=O)N[C@@H](C)C(=O)N[C@H](C)C(=O)N(C)[C@@H](CC(C)C)C(=O)N(C)[C@@H](CC(C)C)C(=O)N(C)[C@@H](C(C)C)C(=O)N1C` yielded an IC50 greater than 10 µM.

The experiment is the same for the next values; noted with them: hl-60.
Take `C/C=C/C[C@@H](C)[C@@H](O)[C@H]1C(=O)N[C@@H](CC)C(=O)N(C)CC(=O)N(C)[C@H](CC(C)C)C(=O)N[C@H](C(C)C)C(=O)N(C)[C@H](CC(C)C)C(=O)N[C@@H](C)C(=O)N[C@H](C)C(=O)N(C)[C@@H](CC(C)C)C(=O)N(C)[C@@H](CC(C)C)C(=O)N(C)[C@H]([C@H](C)CC)C(=O)N1C`: the IC50 was determined as 1.57 µM. This counts as single-digit micromolar.

As to `C/C=C/C[C@@H](C)[C@@H](O)[C@H]1C(=O)N[C@@H](CC)C(=O)N(C)CC(=O)N(C)[C@@H](CC(C)C)C(=O)N[C@@H](C(C)C)C(=O)N(C)[C@@H](CC(C)C)C(=O)N[C@@H](C)C(=O)N[C@H](C)C(=O)N(C)[C@@H](CC(C)C)C(=O)N(C)[C@@H](CC(C)C)C(=O)N(C)[C@@H]([C@@H](C)CC)C(=O)N1C`, the IC50 is greater than 10 µM.

On to `C/C=C/C[C@@H](C)[C@@H](O)[C@H]1C(=O)N[C@@H](CC)C(=O)N(C)CC(=O)N[C@@H]([C@@H](C)CC)C(=O)N[C@@H](C(C)C)C(=O)N(C)[C@@H](CC(C)C)C(=O)N[C@@H](C)C(=O)N[C@H](C)C(=O)N(C)[C@@H](CC(C)C)C(=O)N(C)[C@@H](CC(C)C)C(=O)N(C)[C@@H](C(C)C)C(=O)N1C`, for which the IC50 was greater than 5 µM.

`CC/C=C/C[C@@H](C)[C@@H](O)[C@H]1C(=O)N[C@@H](CC)C(=O)N(C)CC(=O)N(C)[C@@H](Cc2ccccc2)C(=O)N[C@@H](C(C)C)C(=O)N(C)[C@@H](CC(C)C)C(=O)N[C@@H](C)C(=O)N[C@H](C)C(=O)N(C)[C@@H](CC(C)C)C(=O)N(C)[C@@H](CC(C)C)C(=O)N(C)[C@@H](C(C)C)C(=O)N1C` came in with an IC50 greater than 10 µM.

By IC20 is commonly meant the concentration at which the effect reaches the 20% level. Low values mean an effect from little substance, high ones a need for much substance. One may read the IC50 as the concentration at which inhibition is half-maximal.
